Screening results deposited in PubChem BioAssay by The Scripps Research Institute Molecular Screening Center.
PLCb3 inh: inhibitors of human phospholipase C beta3 | Q01970 | Purified PLC-beta3, fluorogenic substrate, fluorescence | inhibition, % at 12.2 µM | actives 0.18% (n = 370,000)
PLCg1 inh: PLC-gamma1 (human) inhibition, primary screen | P19174 | purified PLC-gamma1, fluorogenic substrate, fluorescence | inhibition, % at 12.2 µM | actives 0.84% (n = 370,000); in the data active means inhibition above about 9.5%
procasp3 activ: activates human procaspase-3; P42574; recombinant procaspase-3 D3A, Ac-DEVD-pNA absorbance 405 nm; activation, % at 8.5 µM; actives 0.11% (n = 330,000); AID 463141;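 active means activation above the mean of all tested compounds plus 3 SD, cut at about 21% in these data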
Target sequence (P42574 whole entry D9A/D28A/D175A): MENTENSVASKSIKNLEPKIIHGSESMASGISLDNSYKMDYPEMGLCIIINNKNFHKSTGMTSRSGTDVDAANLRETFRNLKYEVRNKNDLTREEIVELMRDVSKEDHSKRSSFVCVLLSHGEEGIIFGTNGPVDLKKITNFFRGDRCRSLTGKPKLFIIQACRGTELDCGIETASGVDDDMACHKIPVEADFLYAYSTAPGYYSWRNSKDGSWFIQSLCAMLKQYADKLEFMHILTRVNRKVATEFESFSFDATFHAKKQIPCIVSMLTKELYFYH
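Test system: Procaspase-3 D3A mutant; medium: Zinc-free HEPES/NaCl buffer with 0.01% Triton X-100 at pH 7.4; reagent: DEVD-pNA substrate; doses: one concentration, 8.5 µM nominal, 0.8% DMSO; times: 1 h preincubation plus 2 h reaction at 25 °C; signal: Epi-absorbance at 405 nm of released p-nitroaniline, 0 and 120 min; replicates: singlicate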
HGIII-sPLA2 inh: Blocks human group III sPLA2 activity; actives 0.56% (n = 370,000); inhibition, % at 12.2 µM; QFRET BODIPY PC-A2 liposome hydrolysis, fluorescence; AID 743126; Q9NZ20;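 active means inhibition above mean plus 3 SD of compounds lying within the high and low control bounds, cut at about 19% in these data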
proCasp7 act: counter-screen: procaspase-7 (human) activation; activation, % at 8.5 µM; P55210; actives 0.093% (n = 330,000); recombinant procaspase-7, Ac-DEVD-pNA absorbance 405 nm; D23A/D198A/D206A triple mutant, cannot self-cleave; scale: DMSO 0, 5 µM enzyme 100;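 active means percent activation above the screen-wide mean plus 3 SD, cut at about 25% in these data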
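Assay system: Uncleavable procaspase-7 mutant enzyme / Input: 2 µM procaspase-7 mutant as dispensed / Dosing: single nominal 8.5 µM compound dose, 0.8% DMSO final / Timing: 1 h enzyme–compound preincubation and 2 h substrate reaction, both 25 °C / Detection: p-Nitroaniline absorbance at 405 nm, read at 0 and 120 min / Replication: singlicate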
PC3 D3A act: activates human procaspase-3, dual activator counter-screen. 290 tested, under 10 active. AID 493114. activation, % at 8.5 µM. shares compounds with proCasp7 act. recombinant PC-3 D3A, Ac-DEVD-pNA absorbance 405 nm; aspartates 9, 28, 175 changed to alanine; 100% = enzyme control;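 active means mean percent activation across triplicates above a set limit taken from the earlier primary procaspase-3 screen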
PC7 dual conf: procaspase-7 (human) activation, dual activator confirmation. shares compounds with proCasp7 act. 290 tested, under 10 active. AID 493115. activation, % at 8.5 µM. recombinant procaspase-7, Ac-DEVD-pNA absorbance 405 nm; D23A/D198A/D206A mutant that cannot self-cleave;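 active means mean activation above a set limit carried over from the earlier primary screen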
PLCgamma1 ctr: inhibits human PLC-gamma1 in PLC-beta3 counter-screen; shares compounds with PLCg1 inh; purified PLC-gamma1, fluorogenic substrate, fluorescence; inhibition, % at 12.3 µM; actives 3.1% (n = 3,300); AID 743258; in the data active means inhibition above about 9.5%
PLCb3 confirm: confirmation of human PLC-beta3 inhibitors | shares compounds with PLCg1 inh | purified PLC-beta3, fluorogenic substrate fluorescence | inhibition, % at 12.3 µM | actives 1% (n = 3,300)
sPLA2 confirm: human GIII-sPLA2 inhibition, confirmation; recombinant hGIII-sPLA2, BODIPY PC-A2 QFRET fluorescence; actives 34% (n = 2,000); inhibition, % at 12.2 µM; shares compounds with HGIII-sPLA2 inh;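 active means mean inhibition across triplicates above the hit cutoff set in the earlier primary screen, cut at about 19% in these data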
BODIPY interf: 535nm fluorescence interference, HGIII-sPLA2 counter-screen | shares compounds with HGIII-sPLA2 inh | BODIPY FL product fluorescence interference, QFRET | actives 8.5% (n = 2,000) | AID 743282 | inhibition, % at 12.2 µM;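 active means average inhibition above the solvent-only control mean plus 3 SD, cut at about 6% in these data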
Each line names hits and unclear results; the compound was inactive in the other large screens (follow-up assays come after a bar, where shown). In the library only some 1.6% were active in any assay of this set; here they are far more common. Unless noted, no stated cut-off is given here; in the data, active means inhibition above about 11%; inactive means the rest.

COc1ccc(C(=O)N2CCc3ccc(NC(=O)c4ccccn4)cc3C2)cc1F	none (no result: procasp3 activ, proCasp7 act)
O=C(COc1ccccc1C(=O)O)Nc1nc2ccc([N+](=O)[O-])cc2s1	none
CCCNC(=S)N(Cc1ccccc1)Cc1nc2ccccc2c(=O)[nH]1	PLCg1 inh 20, HGIII-sPLA2 inh 22 | PLCgamma1 ctr inactive | PLCb3 confirm inactive | sPLA2 confirm inactive | BODIPY interf inactive
S=c1[nH]nc(-c2ccccc2)n1Cc1ccccc1	none
COc1ccc(Cn2nnnc2C(C(C)C)N(Cc2ccco2)Cc2cccs2)cc1 (stereo unspecified)	PLCb3 inh 13.6, PLCg1 inh 13.7 | PLCgamma1 ctr inactive | PLCb3 confirm inactive
Cc1cccc(NC2=C(NC(=O)c3ccccc3)C(=O)c3ccccc3C2=O)c1	PLCg1 inh 10, HGIII-sPLA2 inh 24 | PLCgamma1 ctr inactive | PLCb3 confirm inactive | sPLA2 confirm 23 | BODIPY interf inactive
COc1cc2c(cc1OC)C(c1cc([N+](=O)[O-])ccc1O)NCC2 (stereo unspecified)	none
O=C(Cn1c(=O)oc2cc(S(=O)(=O)N3CCc4ccccc43)ccc21)NC1CCCC1	none
O=C(O)CCC1COc2ccccc2O1 (stereo unspecified)	PLCg1 inh 11 | PLCgamma1 ctr inactive | PLCb3 confirm inactive
CSc1nnc(-c2cc(C)on2)n1-c1ccccc1	PLCg1 inh 11, HGIII-sPLA2 inh 20 | PLCgamma1 ctr inactive | PLCb3 confirm inactive | sPLA2 confirm inactive | BODIPY interf inactive
CCN(CC)c1ccc(/C=N/NC(=O)c2nnn(-c3nonc3N)c2C(C)C)c(O)c1	procasp3 activ 59, HGIII-sPLA2 inh 24, proCasp7 act 44 | PC3 D3A act inactive | PC7 dual conf inactive | sPLA2 confirm 46 | BODIPY interf 7.6
CCCCOc1ccc(Br)cc1CSC(=N)N	PLCg1 inh 10, HGIII-sPLA2 inh 44 (no result: procasp3 activ, proCasp7 act) | PLCgamma1 ctr inactive | PLCb3 confirm inactive | sPLA2 confirm 25 | BODIPY interf inactive
C(=NOCc1ccccc1)c1ccccn1	PLCb3 inh 13 (no result: procasp3 activ, proCasp7 act) | PLCgamma1 ctr inactive | PLCb3 confirm inactive
COc1ccc(C(=O)NC(=S)Nc2ccccc2N2CCOCC2)cc1Br	none
NC(=S)NN=C(c1ccc(F)cc1)C1CC1	none (no result: procasp3 activ, proCasp7 act)
COc1ccc(S(=O)(=O)N2CCC(C(=O)N3CCc4ccccc4C3)CC2)cc1	none
CCCc1cc(=O)oc2cc(C)cc(OC(C)C(=O)NCc3ccncc3)c12 (stereo unspecified)	none
Cc1ccc(C)c(NC(=S)NNC(=O)c2sccc2C)c1	none
CC(C)C[C@H](NC(=O)c1[nH]cnc1C(=O)N[C@@H](C)C(=O)OC(C)(C)C)C(=O)OC(C)(C)C	PLCb3 inh 11, HGIII-sPLA2 inh 23 | PLCgamma1 ctr inactive | PLCb3 confirm inactive | sPLA2 confirm inactive | BODIPY interf inactive
Cc1cc(C(=O)NC(=S)Nc2cccc(C(=O)O)c2C)ccc1[N+](=O)[O-]	PLCg1 inh 9.8 | PLCgamma1 ctr inactive | PLCb3 confirm inactive
O=C(O)C1C2C=CC(C3CC23)C1C(=O)O (stereo unspecified)	PLCg1 inh 10 | PLCgamma1 ctr inactive | PLCb3 confirm inactive
O=S1(=O)C[C@H](N2CCC[C@@H]2CO)[C@@H](COCc2ccccc2)N1	none (no result: procasp3 activ, proCasp7 act)
